According to article PMC9401544 (Clinical Cancer Research, 2021):

Assays:
[1] = tested on: tenosynovial giant cell tumor (TGCT); assay: Tumor response by RECIST 1.1; type: in vivo, human
[2] = tested on: advanced solid tumors (MEC, GIST, ATC, malignant effusions, miscellaneous tumor types); type: in vivo, human
Outline: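 Adults with advanced, incurable tumours received 1,000 mg/day, split 600 mg morning and 400 mg evening, continued to progression or unacceptable toxicity. Response was assessed locally by imaging at baseline and every 2 months per RECIST version 1.1, with readings not blinded to visit order. Data cutoff was 31 January 2018.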

[3] = tested on: patients with advanced solid tumors (TGCT and non-TGCT cohorts); assay: Safety: adverse events, laboratory assessments, ECG; type: in vivo, human
[4] = tested on: patients with advanced solid tumors (TGCT and non-TGCT cohorts); assay: Drug exposure: treatment duration, dose reductions, drug holidays; type: in vivo, human
Outline: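 Adult patients at 12 US centres took 1,000 mg/day (600 mg morning, 400 mg evening) until progression or unacceptable toxicity. Dose changes, usually in 200 mg/day steps, and temporary holds for toxicity or other reasons were allowed. Exposure was tallied to the 31 January 2018 cutoff. Months were computed as days divided by 30.4167.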

[5] = tested on: tenosynovial giant cell tumor (TGCT); conditions: 3 of the 4 TGCT patients; cited from earlier work
[6] = tested on: patients with TGCT; conditions: cited from earlier work
[7] = tested on: tenosynovial giant cell tumor (TGCT); conditions: patients with TGCT, usually; cited from earlier work
[8] = 13 TGCT subjects that remained on treatment, as of February 2021

SMILES: FC(F)(F)c1ccc(CNc2ccc(Cc3c[nH]c4ncc(Cl)cc34)cn2)cn1 [pexidartinib]
- median DOR [1, 8]: 1,529 days
- median PFS [1, 8]: 1,764 days
- patients with TGCT who achieved a response, RECIST 1.1 ([1]; CR + PR, of 39 FAS): 24 patients
- PR, RECIST 1.1 ([1]; TGCT): 22 patients
- complete response (CR), RECIST 1.1 ([1]; TGCT): 2 patients
- patients who progressed while on therapy, modified tumor response criteria ([1]; TGCT): 3 patients
- patients with SD that lasted for at least 6 months, RECIST 1.1 ([1]; TGCT): 8 patients
- patients with at least a 50% reduction in sum of longest tumor diameter ([1]; TGCT): Fifteen
- disease control rate (DCR = CR + PR + SD), RECIST 1.1 ([1]; TGCT FAS (n = 39)): 82%
- disease control rate (DCR = CR + PR + SD), RECIST 1.1 ([1]; TGCT efficacy-evaluable (n = 37)): 86%
- objective response rate (ORR), RECIST 1.1 per local reading ([1]; TGCT efficacy-evaluable population (n = 37)): 65%
- 25th percentile for duration of response (DOR) ([1]; TGCT, RECIST 1.1): 943 days
- ORR, RECIST 1.1 ([1]; both the FAS and efficacy-evaluable TGCT populations): over 60%
- patients with prolonged (>6 months) SD ([2]; non-TGCT): 6 patients
- median progression-free survival (PFS) ([2]; non-TGCT patients): 56 days
- patients with partial response (PR) ([2]; non-TGCT population (n = 52)): 1 patients
- patients with stable disease (SD) as best response ([2]; non-TGCT population (n = 52)): Fifteen
- cases meeting Hy's law criteria ([3]; all 91 patients): no cases that met criteria for Hy's law
- decreases in platelets, hemoglobin, white blood cells (neutrophils, lymphocytes): grade ([3]; all patients): generally grade 2 or less
- electrocardiogram abnormalities ([3]; all patients): No patient had clinically significant electrocardiogram abnormalities
- AST increase, treatment-related AE of grade ≥ 3 ([3]; non-TGCT patients): 4%
- fatigue, treatment-related AE of grade ≥ 3 ([3]; non-TGCT patients): 6%
- hypophosphatemia, treatment-related AE of grade ≥ 3 ([3]; non-TGCT patients): 4%
- patients with grade 3 elevations in aminotransferase levels ([3]; of the 91 patients): 6 patients
- alanine aminotransferase increase, grade ≥ 3 treatment-related AE ([3]; patients with TGCT): 10%
- aspartate aminotransferase (AST) increase, grade ≥ 3 treatment-related AE ([3]; patients with TGCT): 8%
- hypophosphatemia, grade ≥ 3 treatment-related AE ([3]; patients with TGCT): 10%
- nausea, treatment-related AE ([3]; patients with TGCT): 56%
- periorbital edema, treatment-related AE ([3]; patients with TGCT): 39%
- pruritus, treatment-related AE ([3]; patients with TGCT): 31%
- patients who had a drug holiday ([4]; of the 39 patients with TGCT): 27 (69%) n (%)
- patients who required dose reduction ([4]; of the 39 patients with TGCT): 24 (62%) n (%)
- patients who experienced a drug holiday ([4]; of the 91 patients): 40 (44%) n (%)
- patients who required dose reduction ([4]; of the 91 patients): 30 (33%) n (%)
- RECIST response in patients who had previously received other TKI treatment [5]: 75%
- time of presentation of serious liver toxicity ([6]; all cases, weeks of treatment): ≤ 8 weeks
- isolated aminotransferase elevations, share of hepatic adverse reactions ([6]; long-term treatment): > 90%
- time to radiologic response [7]: ≤ 4 months
